Measured values as given in ChEMBL document CHEMBL4387722.

How the values were obtained:
[1] = biological target: T1, Phosphotyrosine protein phosphatase (Mycobacterium tuberculosis, UniProt A0A045ISB3); test: Inhibition of Mycobacterium tuberculosis His-tagged PtpB expressed in Escherichia coli Rosetta 2 (DE3) using pNPP as substrate after 30 mins by spectrophotometric method
T1 sequence (A0A045ISB3 whole entry): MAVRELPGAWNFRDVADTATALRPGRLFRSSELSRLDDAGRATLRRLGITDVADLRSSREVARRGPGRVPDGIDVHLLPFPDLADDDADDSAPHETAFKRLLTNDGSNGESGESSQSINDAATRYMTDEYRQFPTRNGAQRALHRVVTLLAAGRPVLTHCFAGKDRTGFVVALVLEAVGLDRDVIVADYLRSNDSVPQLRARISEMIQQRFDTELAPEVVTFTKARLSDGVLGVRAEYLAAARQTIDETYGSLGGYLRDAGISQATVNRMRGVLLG

[2] = biological target: T2, Tyrosine-protein phosphatase non-receptor type 1 (Homo sapiens, UniProt P18031); test: Inhibition of human PTPN1 expressed in Escherichia coli Rosetta 2 (DE3) using pNPP as substrate after 45 mins by spectrophotometric method
T2 sequence (P18031 whole entry): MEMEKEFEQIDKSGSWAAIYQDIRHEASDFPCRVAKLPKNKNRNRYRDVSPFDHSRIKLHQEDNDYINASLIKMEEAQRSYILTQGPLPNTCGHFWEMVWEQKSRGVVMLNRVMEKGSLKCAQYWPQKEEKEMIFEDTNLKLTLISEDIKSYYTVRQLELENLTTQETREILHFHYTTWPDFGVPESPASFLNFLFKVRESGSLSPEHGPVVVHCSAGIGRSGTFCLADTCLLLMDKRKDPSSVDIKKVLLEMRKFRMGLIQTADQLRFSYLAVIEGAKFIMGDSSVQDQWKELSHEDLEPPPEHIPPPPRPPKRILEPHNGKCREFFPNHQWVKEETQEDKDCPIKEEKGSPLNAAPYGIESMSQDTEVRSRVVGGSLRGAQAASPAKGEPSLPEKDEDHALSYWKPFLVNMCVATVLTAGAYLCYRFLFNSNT

[3] = biological target: T3, Tyrosine-protein phosphatase non-receptor type 2 (Homo sapiens, UniProt P17706); test: Inhibition of human PTPN2 expressed in Escherichia coli Rosetta 2 (DE3) using pNPP as substrate after 45 mins by spectrophotometric method
T3 sequence (P17706 whole entry): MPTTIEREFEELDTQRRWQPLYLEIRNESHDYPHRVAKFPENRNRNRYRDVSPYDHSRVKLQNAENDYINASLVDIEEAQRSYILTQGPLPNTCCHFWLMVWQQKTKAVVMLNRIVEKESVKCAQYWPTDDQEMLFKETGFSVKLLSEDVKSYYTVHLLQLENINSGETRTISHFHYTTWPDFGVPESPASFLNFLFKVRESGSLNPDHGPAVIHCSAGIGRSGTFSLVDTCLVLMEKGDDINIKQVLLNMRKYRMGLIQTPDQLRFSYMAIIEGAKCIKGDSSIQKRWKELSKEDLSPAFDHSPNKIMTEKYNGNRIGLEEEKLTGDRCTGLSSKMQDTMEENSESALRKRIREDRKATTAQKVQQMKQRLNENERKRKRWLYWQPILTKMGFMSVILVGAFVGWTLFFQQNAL

[4] = biological target: T4, Tyrosine-protein phosphatase non-receptor type 5 (Homo sapiens, UniProt P54829); test: Inhibition of human PTPN5 expressed in Escherichia coli Rosetta 2 (DE3) using pNPP as substrate after 45 mins by spectrophotometric method
T4 sequence (P54829 whole entry): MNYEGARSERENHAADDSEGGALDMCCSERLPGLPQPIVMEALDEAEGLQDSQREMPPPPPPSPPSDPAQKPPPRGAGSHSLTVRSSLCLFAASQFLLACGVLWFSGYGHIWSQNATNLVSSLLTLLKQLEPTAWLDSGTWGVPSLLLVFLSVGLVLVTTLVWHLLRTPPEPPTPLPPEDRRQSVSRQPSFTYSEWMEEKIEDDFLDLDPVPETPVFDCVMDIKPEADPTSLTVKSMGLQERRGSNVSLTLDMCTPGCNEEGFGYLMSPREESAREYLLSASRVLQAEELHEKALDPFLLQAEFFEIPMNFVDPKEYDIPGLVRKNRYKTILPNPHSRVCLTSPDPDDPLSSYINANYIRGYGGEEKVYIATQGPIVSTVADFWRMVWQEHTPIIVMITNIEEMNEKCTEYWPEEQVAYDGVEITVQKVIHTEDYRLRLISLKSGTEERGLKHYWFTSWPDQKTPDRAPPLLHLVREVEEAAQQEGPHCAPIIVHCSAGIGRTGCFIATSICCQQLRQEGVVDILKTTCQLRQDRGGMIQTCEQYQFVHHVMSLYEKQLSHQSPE

[5] = test system: Mycobacterium tuberculosis; test: Antitubercular activity against Mycobacterium tuberculosis H37Rv after 5 days at 200 uM relative to control; assay type: functional; conditions: 120 h
Summary of the method: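 M. tuberculosis grown in liquid culture with compound at a fixed 200 μM for 5 days. Growth inhibition expressed as percent of control.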

[6] = Inhibition of refolded rhodanese (unknown origin) preincubated with Escherichia coli GroEL/GroES for 60 mins by measuring rhodanese enzyme activity followed by compound addition by Fe(SCN)3 dye based spectrometric analysis; set-up: species or system Homo sapiens
[7] = biological target: T5, Malate dehydrogenase, mitochondrial (Sus scrofa, UniProt P00346); test: Inhibition of refolded pig heart mitochondrial MDH preincubated with Escherichia coli GroEL/GroES for 45 mins using sodium mesoxalate as substrate followed by compound addition and measured after 20 to 30 mins by spectrometric analysis
T5 sequence (P00346 whole entry): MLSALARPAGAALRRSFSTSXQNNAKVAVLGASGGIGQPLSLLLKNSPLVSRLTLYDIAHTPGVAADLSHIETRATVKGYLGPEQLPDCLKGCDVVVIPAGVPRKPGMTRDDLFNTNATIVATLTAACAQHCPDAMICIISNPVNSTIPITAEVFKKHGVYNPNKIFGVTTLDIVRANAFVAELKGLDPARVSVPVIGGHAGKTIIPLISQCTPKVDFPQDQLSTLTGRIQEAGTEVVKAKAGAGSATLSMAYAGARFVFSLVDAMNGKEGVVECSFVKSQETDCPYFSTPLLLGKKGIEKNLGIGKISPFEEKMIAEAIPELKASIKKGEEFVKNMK

HSP60/HSP10 = HSP60/HSP10 (Homo sapiens, UniProt P10809); test: Inhibition of human HSP60 expressed in Escherichia coli Rosetta 2(DE3)/human HSP10 expressed in Escherichia coli Rosetta 2(DE3) pLysS cells assessed as reduction in HSP60/HSP10-mediated denatured pig heart mitochondrial MDH refolding by measuring MDH enzyme activity using sodium mesoxalate as substrate after 40 to 60 mins by spectrometric analysis
HSP60/HSP10, sequence (P10809 whole entry): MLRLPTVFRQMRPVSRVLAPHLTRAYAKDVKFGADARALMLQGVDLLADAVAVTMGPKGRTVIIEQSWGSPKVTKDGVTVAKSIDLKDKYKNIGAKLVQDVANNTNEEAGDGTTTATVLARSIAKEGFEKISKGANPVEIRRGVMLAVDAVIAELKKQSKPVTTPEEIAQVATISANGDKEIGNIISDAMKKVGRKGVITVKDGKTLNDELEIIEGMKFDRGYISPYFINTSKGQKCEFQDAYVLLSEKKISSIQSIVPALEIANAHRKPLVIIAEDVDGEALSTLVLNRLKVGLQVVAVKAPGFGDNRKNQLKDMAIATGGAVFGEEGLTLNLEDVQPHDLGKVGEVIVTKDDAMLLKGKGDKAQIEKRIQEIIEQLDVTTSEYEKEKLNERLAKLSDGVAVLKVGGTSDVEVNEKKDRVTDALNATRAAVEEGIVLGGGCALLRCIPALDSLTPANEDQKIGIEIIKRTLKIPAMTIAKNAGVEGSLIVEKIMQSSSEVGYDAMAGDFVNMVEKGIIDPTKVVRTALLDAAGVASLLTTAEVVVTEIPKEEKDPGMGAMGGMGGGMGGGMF
HSP60/HSP10, sequence (P61604 whole entry, further chain): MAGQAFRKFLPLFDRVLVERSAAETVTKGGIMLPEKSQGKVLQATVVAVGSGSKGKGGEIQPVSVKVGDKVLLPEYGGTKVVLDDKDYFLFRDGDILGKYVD

[8] = Cytotoxicity against human THLE3 cells assessed as reduction in cell viability after 48 hrs by Alamar blue assay; assay type: cell-based
Summary of the method: (§1)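 Alamar Blue viability read-out. Human liver (THLE-3) and kidney (HEK 293) cells incubated with compound for 48 h. Tested in dose-response to derive CC50.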

[9] = Cytotoxicity against human HEK293 cells assessed as reduction in cell viability after 48 hrs by Alamar blue assay; assay type: cell-based; summary of the method: as §1
[10] = test system: Mycobacterium tuberculosis; test: Antitubercular activity against Mycobacterium tuberculosis H37Rv after 5 days; assay type: functional, organism-based; conditions: 120 h

| Compound | IC50 [1] [µM] | IC50 [2] [µM] | IC50 [3] [µM] | IC50 [4] [µM] | inhibition at 200 µM [5] [%] | IC50 [6] [µM] | IC50 [7] [µM] | IC50 (HSP60/HSP10) [µM] | CC50 at 48 h [8] [µM] | CC50 at 48 h [9] [µM] | EC50 [10] [µM] |
| --- | --- | --- | --- | --- | --- | --- | --- | --- | --- | --- | --- |
| O=S(=O)(Nc1ccc2oc(-c3ccccc3)nc2c1)c1cccc(Cl)c1 | > 100 | 88 | 51 | > 100 | 45 | > 100 | > 63 | > 100 | 45 | 70 | – |
| O=S(=O)(Nc1ccc(-c2nc3cc(NS(=O)(=O)c4cccc5nonc45)ccc3o2)cc1)c1cccc2nonc12 | 8.8 | 34 | 58 | 40 | 76 | – | – | – | – | – | > 200 |
| N#Cc1cccc(S(=O)(=O)Nc2ccc(-c3nc4cc(NS(=O)(=O)c5cccc(C#N)c5)ccc4o3)cc2)c1 | 33 | 37 | 48 | 44 | 65 | – | – | – | – | – | > 200 |
| N#Cc1ccccc1S(=O)(=O)Nc1ccc(-c2nc3cc(NS(=O)(=O)c4ccccc4C#N)ccc3o2)cc1 | 18 | 56 | 69 | 47 | 85 | – | – | – | – | – | 113 |
| COc1ccccc1S(=O)(=O)Nc1ccc(-c2nc3ccccc3o2)cc1 | 59 | 54 | 53 | 44 | 0 | > 100 | > 63 | > 100 | > 100 | > 100 | – |
| O=S(=O)(Nc1ccc2oc(-c3ccccc3)nc2c1)c1ccccc1O | 98 | 76 | > 100 | 68 | 18 | > 100 | > 63 | 85 | 32 | 33 | – |
| O=S(=O)(Nc1ccc2oc(-c3ccccc3)nc2c1)c1ccc(F)c(C(F)(F)F)c1 | 46 | 76 | 39 | 26 | 23 | > 100 | > 63 | 69 | 55 | > 100 | – |
| O=S(=O)(Nc1ccc2oc(-c3ccccc3)nc2c1)c1ccc(O)cc1 | 97 | 92 | > 100 | 84 | 9 | > 100 | > 63 | 88 | > 100 | > 100 | – |
| C=Cc1ccc(S(=O)(=O)Nc2ccc3oc(-c4ccc(NS(=O)(=O)c5ccc(Cl)s5)cc4)nc3c2)cc1 | 3.9 | 7.2 | 12 | 12 | 10 | – | – | – | – | – | – |
| CS(=O)(=O)Nc1ccc2oc(-c3ccccc3)nc2c1 | > 100 | > 100 | > 100 | > 100 | 6 | > 100 | > 63 | > 100 | > 100 | > 100 | – |
| O=C(O)c1ccc(S(=O)(=O)Nc2ccc(-c3nc4cc(NS(=O)(=O)c5ccc(C(=O)O)cc5)ccc4o3)cc2)cc1 | 12 | > 100 | > 100 | > 100 | 10 | – | – | – | – | – | – |
| O=S(=O)(Nc1ccc(-c2nc3cc(NS(=O)(=O)c4ccccc4Cl)ccc3o2)cc1)c1ccccc1Cl | 6.4 | 16 | 22 | 17 | 0 | – | – | – | – | – | – |
| Cc1ccc(S(=O)(=O)Nc2ccc(-c3nc4ccc(NS(=O)(=O)c5ccc(C)cc5)cc4[nH]3)cc2)cc1 | 23 | 15 | 22 | 13 | 14 | – | – | – | – | – | – |
| O=S(=O)(Nc1ccc(-c2nc3cc(NS(=O)(=O)c4ccc(Cl)s4)ccc3o2)cc1)c1ccc(F)c(C(F)(F)F)c1 | 6.8 | 8.6 | 8.5 | 14 | 0 | – | – | – | – | – | – |
| COc1ccc(S(=O)(=O)Nc2ccc3oc(-c4ccc(NS(=O)(=O)c5ccc(Cl)s5)cc4)nc3c2)cc1 | 9.6 | 12 | 24 | 16 | 41 | – | – | – | – | – | – |
